Measurements published in publication PMC9314948 (Diabetes, Obesity & Metabolism, 2022).
“And” between values parts separate entries of the source, which are not always exact repeats. Equal entries are not always repeated.

Legend:
murine model = conditions: ref Palatin Technologies, Inc. data on file; cited from earlier work
obese women [1] = test: Study A: body weight, caloric intake and waist circumference; format: in vivo, human; conditions: not significant vs placebo (1.24%)
rat model = conditions: ref Palatin Technologies, Inc. data on file; cited from earlier work
[2] = Study A: accumulation of plasma bremelanotide concentration; format: in vivo, human; conditions: plasma 1 h after first dose of the day, SC 3 times daily
Method in brief: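 Day 1 doses are 1.25 mg then 1.0 mg twice; later days are 2.5 mg then 2.0 mg twice. Plasma is sampled 1 h after the first daily dose on days 2, 8 and 15. Day 8/day 2 and day 15/day 2 ratios are computed, with accumulation defined as mean ratio 95% CI >1.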

obese women [3] = test: Study B: blood pressure withdrawal criteria; format: in vivo, human; conditions: 2.5 mg/2.0 mg dosing regimen
Method in brief: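 Crossover regimen of 2.5 mg SC 1 h before breakfast and 2.0 mg 1 h before lunch over a 4-day period. Blood pressure is measured daily pre- and postdose after ≥5 min seated. Subjects are withdrawn unless systolic <155 mmHg and diastolic <95 mmHg at all assessments.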

obese women [4] = test: Study B: caloric intake and body weight; format: in vivo, human
Method in brief: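 Double-blind crossover in inpatient obese women with six randomized sequences of three 4-day regimens separated by 5-day washouts: placebo/placebo, 2.5/2.0 mg, or 2.5 mg/placebo, given SC 1 h before breakfast and lunch. Meals are weighed before and after eating, and snacks are allowed 18:00-midnight. Subjects are weighed each morning before breakfast in underwear or scrubs. ITT analysis uses MMRM for intake and ANCOVA for weight change, with two-sided p.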

obese women [5] = test: Study A: adverse events; format: in vivo, human; conditions: across Study A and Study B, subjects receiving bremelanotide
Method in brief: (§1)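 Treatment-emergent AEs, including SAEs, are recorded throughout both inpatient placebo-controlled, double-blind SC trials in premenopausal obese women, alongside vital signs, ECG, clinical laboratory tests and physical examination. The safety population is all randomized subjects given ≥1 dose.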

obese women [6] = test: Study B: adverse events; format: in vivo, human
Method in brief: as §1

obese women [7] = test: Study A: blood pressure; format: in vivo, human; conditions: over the course of the study, also seen with placebo
Method in brief: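 Study A, three-times-daily SC dosing for 15 days. Blood pressure is taken at screening, on the 2 days before dosing, on the day after dosing, and 15 min predose and 1 h postdose at each dose on days 1-15, with subjects seated ≥5 min. Continuation requires systolic <155 and diastolic <95 mmHg. Post- vs predose changes are summarized descriptively by visit and treatment.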

[8] = Study B: pharmacokinetics of SC bremelanotide; format: in vivo, human; conditions: mean ± SD; for Cavg (D1) / Cmax (D1) / Cavg / RACC3.5 (ratio of day 4/day 1 concentrations 3.5 h postdose) / Tmax / Cmax: Study B; for Cmax (D1) / AUC(0-t) / Cmax: plasma; for Cavg: full dosing interval; for AUC(0-t): AUC0−3.5, Study B
Method in brief: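 A further sample is taken on day 4 at 3.5 h postdose. Plasma levels are measured by HPLC-MS/MS and analysed non-compartmentally. RACC3.5 is the day 4/day 1 ratio at 3.5 h postdose.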

[9] = once-daily (2.5 mg/0 mg) SC, 4-day period, n = 22
[10] = twice-daily (2.5 mg/2.0 mg) SC, 4-day period, n = 20
[11] = once-daily (2.5 mg/0 mg) SC, dose 1, n = 17-22
[12] = once-daily (2.5 mg/0 mg) SC, n = 17-22
[13] = twice-daily (2.5 mg/2.0 mg) SC, dose 1, n = 19-20
[14] = twice-daily (2.5 mg/2.0 mg) SC, n = 19-20
[15] = human, in vivo, sc, once-daily (2.5 mg/0 mg) SC, n = 17-22
[16] = human, in vivo, sc, twice-daily (2.5 mg/2.0 mg) SC, n = 19-20

Mean ratio of day 8/day 2 bremelanotide concentrations [2]: 1.0
Mean ratio of day 15/day 2 bremelanotide concentrations [2]: 1.1
Cavg (D1) [8, 11]: 0.0516 ± 0.0101 µg/mL
Cmax (D1) [8, 11]: 0.0751 ± 0.0161 µg/mL
Cavg [8, 12]: 0.0252 ± 0.0047 µg/mL
RACC3.5 (ratio of day 4/day 1 concentrations 3.5 h postdose) [8, 12]: 1.0 ± 0.3
Tmax [8, 12]: 1.0 ± 0.3 h
Cavg (D1) [8, 13]: 0.0502 ± 0.0094 µg/mL
Cmax (D1) [8, 13]: 0.0752 ± 0.0163 µg/mL
Cavg [8, 14]: 0.0417 ± 0.0093 µg/mL
RACC3.5 (ratio of day 4/day 1 concentrations 3.5 h postdose) [8, 14]: 1.0 and 1.0 ± 0.1
AUC(0-t) [8, 15]: 0.181 ± 0.0354 µg·h/mL
AUC(0-t) [8, 16]: 0.176 ± 0.0326 µg·h/mL
Cmax [8, 15]: 0.0751 ± 0.0161 µg/mL
Cmax [8, 16]: 0.0838 ± 0.0156 µg/mL
Tmax ([8]; human, in vivo, sc, t max (D1), once-daily (2.5 mg/0 mg) SC, dose 1, n = 17-22): 1 ± 0.3 h
Tmax ([8]; human, in vivo, sc, t max (D1), twice-daily (2.5 mg/2.0 mg) SC, dose 1, n = 19-20): 0.9 ± 0.4 h
Tmax ([8]; human, in vivo, sc, t max, twice-daily (2.5 mg/2.0 mg) SC, n = 19-20): 3.3 ± 2 h
SMILES: CCCC[C@H](NC(C)=O)C(=O)N[C@H]1CC(=O)NCCCC[C@@H](C(=O)O)NC(=O)[C@H](Cc2c[nH]c3ccccc23)NC(=O)[C@H](CCCNC(=N)N)NC(=O)[C@@H](Cc2ccccc2)NC(=O)[C@H](Cc2c[nH]cn2)NC1=O [bremelanotide]
Body weight (murine model): reduced
Food intake (murine model): reduced
Mean decrease in waist circumference from baseline to day 16 (obese women [1]): 1.63%
Body weight (rat model): reduced
Food intake (rat model): reduced
Subjects withdrawn while receiving the regimen (obese women [3]): No subjects
Daily caloric intake versus placebo (obese women [4]; once or twice daily, all four treatment days, p < 0.001): significantly lower
Weight loss after 4 days versus placebo (obese women [4]; once-daily (2.5 mg/0 mg) SC, p = .0805): numerically greater than weight loss observed in placebo‐treated subjects, but the difference did not reach statistical significance
Mean weight loss from baseline after 4 days (obese women [4]; twice-daily (2.5 mg/2.0 mg) SC, ITT, placebo 0.9 kg, p < .001): 1.7 kg
Subjects experiencing nausea (obese women [5]): 18% to 30
AE leading to treatment discontinuation: Nausea (obese women [6]; [9]): 1 (4.5) n (%)
AE leading to treatment discontinuation: Vomiting (obese women [6]; [9]): 1 (4.5) n (%)
AE: Decreased appetite (obese women [6]; [9]): 2 (9.1) n (%)
AE: Ephelides (obese women [6]; [9]): 0 n (%)
AE: Feeling hot (obese women [6]; [9]): 2 (9.1) n (%)
AE: Flatulence (obese women [6]; [9]): 1 (4.5) n (%)
AE: Flushing (obese women [6]; [9]): 4 (18.2) n (%)
AE: Headache (obese women [6]; [9]): 2 (9.1) n (%)
AE: Injection site erythema (obese women [6]; [9]): 9 (40.9) n (%)
AE: Injection site pain (obese women [6]; [9]): 7 (31.8) n (%)
AE: Injection site pruritus (obese women [6]; [9]): 2 (9.1) n (%)
AE: Injection site reaction (obese women [6]; [9]): 16 (72.7) n (%)
AE: Injection site swelling (obese women [6]; [9]): 2 (9.1) n (%)
AE: Libido increased (obese women [6]; [9]): 3 (13.6) n (%)
AE: Nausea (obese women [6]; [9]): 4 (18.2) n (%)
AE: Pigmentation disorder (obese women [6]; [9]): 6 (27.3) n (%)
AE: Procedural dizziness (obese women [6]; [9]): 2 (9.1) n (%)
AE: Skin hyperpigmentation (obese women [6]; [9]): 0 n (%)
AE: Vessel puncture site haemorrhage (obese women [6]; [9]): 0 n (%)
Subjects experiencing an AE leading to treatment discontinuation (obese women [6]; [9]): 2 (9.1) n (%)
Subjects experiencing ≥1 AE (obese women [6]; [9]): 21 (95.5) n (%)
Subjects experiencing ≥1 AE: Mild (obese women [6]; [9]): 21 (95.5) n (%)
Subjects experiencing ≥1 AE: Moderate (obese women [6]; [9]): 4 (18.2) n (%)
Subjects experiencing ≥1 AE: Severe (obese women [6]; [9]): 0 n (%)
Subjects experiencing ≥1 treatment‐related AE (obese women [6]; [9]): 21 (95.5) n (%)
Treatment‐related AE: Decreased appetite (obese women [6]; [9]): 2 (9.1) n (%)
Treatment‐related AE: Ephelides (obese women [6]; [9]): 0 n (%)
Treatment‐related AE: Feeling hot (obese women [6]; [9]): 2 (9.1) n (%)
Treatment‐related AE: Flatulence (obese women [6]; [9]): 1 (4.5) n (%)
Treatment‐related AE: Flushing (obese women [6]; [9]): 4 (18.2) n (%)
Treatment‐related AE: Headache (obese women [6]; [9]): 2 (9.1) n (%)
Treatment‐related AE: Injection site erythema (obese women [6]; [9]): 9 (40.9) n (%)
Treatment‐related AE: Injection site pain (obese women [6]; [9]): 7 (31.8) n (%)
Treatment‐related AE: Injection site pruritus (obese women [6]; [9]): 2 (9.1) n (%)
Treatment‐related AE: Injection site reaction (obese women [6]; [9]): 16 (72.7) n (%)
Treatment‐related AE: Injection site swelling (obese women [6]; [9]): 2 (9.1) n (%)
Treatment‐related AE: Libido increased (obese women [6]; [9]): 3 (13.6) n (%)
Treatment‐related AE: Nausea (obese women [6]; [9]): 4 (18.2) n (%)
Treatment‐related AE: Pigmentation disorder (obese women [6]; [9]): 6 (27.3) n (%)
Treatment‐related AE: Skin hyperpigmentation (obese women [6]; [9]): 0 n (%)
Number of SAEs reported (in a single subject) (obese women [6]; once-daily bremelanotide, nausea, vomiting, hypersensitivity, dizziness, headache): Five
AE leading to treatment discontinuation: Vomiting (obese women [6]; [10]): 1 (5.0) n (%)
AE: Decreased appetite (obese women [6]; [10]): 0 n (%)
AE: Ephelides (obese women [6]; [10]): 2 (10.0) n (%)
AE: Feeling hot (obese women [6]; [10]): 0 n (%)
AE: Flatulence (obese women [6]; [10]): 3 (15.0) n (%)
AE: Flushing (obese women [6]; [10]): 3 (15.0) n (%)
AE: Headache (obese women [6]; [10]): 4 (20.0) n (%)
AE: Injection site erythema (obese women [6]; [10]): 5 (25.0) n (%)
AE: Injection site pain (obese women [6]; [10]): 8 (40.0) n (%)
AE: Injection site pruritus (obese women [6]; [10]): 3 (15.0) n (%)
AE: Injection site reaction (obese women [6]; [10]): 20 (100) n (%)
AE: Injection site swelling (obese women [6]; [10]): 2 (10.0) n (%)
AE: Libido increased (obese women [6]; [10]): 2 (10.0) n (%)
AE: Nausea (obese women [6]; [10]): 4 (20.0) n (%)
AE: Pigmentation disorder (obese women [6]; [10]): 2 (10.0) n (%)
AE: Procedural dizziness (obese women [6]; [10]): 0 n (%)
AE: Skin hyperpigmentation (obese women [6]; [10]): 3 (15.0) n (%)
AE: Vessel puncture site haemorrhage (obese women [6]; [10]): 2 (10.0) n (%)
Subjects experiencing an AE leading to treatment discontinuation (obese women [6]; [10]): 1 (5.0) n (%)
Subjects experiencing ≥1 AE (obese women [6]; [10]): 20 (100) n (%)
Subjects experiencing ≥1 AE: Mild (obese women [6]; [10]): 20 (100) n (%)
Subjects experiencing ≥1 AE: Moderate (obese women [6]; [10]): 1 (5.0) n (%)
Subjects experiencing ≥1 AE: Severe (obese women [6]; [10]): 0 n (%)
Subjects experiencing ≥1 SAE (obese women [6]; [10]): 0
Subjects experiencing ≥1 treatment‐related AE (obese women [6]; [10]): 20 (100) n (%)
Treatment‐related AE: Decreased appetite (obese women [6]; [10]): 0 n (%)
Treatment‐related AE: Ephelides (obese women [6]; [10]): 2 (10.0) n (%)
Treatment‐related AE: Feeling hot (obese women [6]; [10]): 0 n (%)
Treatment‐related AE: Flatulence (obese women [6]; [10]): 2 (10.0) n (%)
Treatment‐related AE: Flushing (obese women [6]; [10]): 3 (15.0) n (%)
Treatment‐related AE: Headache (obese women [6]; [10]): 3 (15.0) n (%)
Treatment‐related AE: Injection site erythema (obese women [6]; [10]): 5 (25.0) n (%)
Treatment‐related AE: Injection site pain (obese women [6]; [10]): 8 (40.0) n (%)
Treatment‐related AE: Injection site pruritus (obese women [6]; [10]): 3 (15.0) n (%)
Treatment‐related AE: Injection site reaction (obese women [6]; [10]): 20 (100.0) n (%)
Treatment‐related AE: Injection site swelling (obese women [6]; [10]): 2 (10.0) n (%)
Treatment‐related AE: Libido increased (obese women [6]; [10]): 2 (10.0) n (%)
Treatment‐related AE: Nausea (obese women [6]; [10]): 3 (15.0) n (%)
Treatment‐related AE: Pigmentation disorder (obese women [6]; [10]): 2 (10.0) n (%)
Treatment‐related AE: Skin hyperpigmentation (obese women [6]; [10]): 3 (15.0) n (%)
Decrease from baseline in mean systolic blood pressure (obese women [7]): < 10%
